Experimental findings from ChEMBL document CHEMBL4513216, “Probing the Open Global Health Chemical Diversity Library for Multistage-Active Starting Points for Next-Generation Antimalarials” (ACS Infect Dis, 2020) are described below.

A short description of this data set: Toxicity liver stage against HepG2, at 10uM. The class given is cell-based. The arrangement: test concentration 10 uM, cell line HepG2-A16-CD81EGFP. To be noted: human, HepG2-A16-CD81EGFP cells; read-out: INHIBITION
The method in brief:
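Uninfected HepG2-A16-CD81EGFP cells, 3 × 10^3 per well, 1536-well, plated on prespotted compound at 10 μM final, parasite-free screening media added to match infected plates; puromycin 10 μM positive, DMSO 0.5% negative; run in parallel with 48 h PbLuc assay at 37 °C, 5% CO2; viability by CellTiter-Glo luminescence, normalized to controls.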
With `Cc1nn(CCC#N)c(C)c1[C@@H]1C=C[C@@H](NCc2ccc(F)cc2)C1`, the cytotoxicity at 10 µM is 2%. As for `CC(C)Nc1nc(C(=O)Nc2ccccn2)cs1`, the figure is 5.15%; as for `COc1ccc(-c2cc(C(=O)Nc3nc[nH]n3)[nH]n2)cc1`, -12.1%; as for `COCC(C)(O)CNC(=O)c1cc(-c2cc(OC)ccc2OC)nn1C` (stereo not drawn), -6.42%. Take `Cn1cccc1CN(C(=O)CC(CC(=O)O)c1cccs1)C1CC1` (stereo not drawn): the cytotoxicity at 10 µM turned out to be 2.27%. For `O=C(c1ccnnc1)N1CC2(CCN(c3ncccn3)C2)C1`, the cytotoxicity at 10 µM worked out at 5.62%. With `CC1(C)CC(=O)c2cnc3nc(N4CCOCC4)nc(O)c3c2C1`, the cytotoxicity at 10 µM came to 1.21%. As for `CCOc1ccc(Cl)cc1CNCCCn1ccnc1`, the cytotoxicity at 10 µM came out at 1.36%.

For the molecule `Cn1cc(CN2C[C@@H]3COC[C@]3(COc3ccc(C#N)cn3)C2)cn1`, the cytotoxicity at 10 µM was -11.3%. As for `Cn1cc(C[C@H]2[C@@H](O)CCN2C(=O)C2CC=CC2)cn1`, the figure is 5.6%; as for `c1ccc(CO[C@H]2CN(c3ncccn3)C[C@@]23CCCO3)cc1`, -6.11%. With `CNC(=O)C1CN(c2cc(C)ncn2)CCN1Cc1ccccc1` (stereo not drawn), the cytotoxicity at 10 µM was 10%.

As to `Cc1ccnn1CCNC(=O)c1cnc(N(C)C)nc1`, the cytotoxicity at 10 µM was found to be 2.24%. As for `COc1ccc(F)cc1C(=O)N(C)[C@@H]1CC[C@@H](O)[C@@H]1O`, the figure is 7.81%. `Cc1cccc(C2CCN(S(=O)(=O)c3cn(C)cn3)CC2)n1`: the cytotoxicity at 10 µM is -20.2%. As for `c1cncc(CC2CN(c3cccnc3)CCO2)c1` (stereo not drawn), the figure is -0.41%; as for `COc1ccccc1[S+]([O-])CC(=O)NCc1cc(F)cc(F)c1` (stereo not drawn), 24.3%. In the case of `OC1(CNc2ccc(Br)cn2)CCSCC1` it was 5.63%. With `COCCNC(=O)NCc1ccc(-n2ccc(C(F)(F)F)n2)cc1`, the cytotoxicity at 10 µM is -7.29%.

Take `OCCN1CCC(CNCc2cn(-c3ccccc3)nn2)CC1`: the cytotoxicity at 10 µM worked out at 0.03%. In the case of `CN(CC(N)=O)Cc1cc(Cl)cc2cccnc12`, the cytotoxicity at 10 µM came to 6.37%. In the case of `CC(C)Sc1ccc(N2CCN(Cc3ccccn3)CC2)nn1` it was 2.11%. As for `O=C(NS(=O)(=O)c1cccc(C(F)(F)F)c1)c1cscn1`, the figure is 1.67%; as for `Cc1noc(C)c1CS(=O)(=O)CC(=O)NCCc1cccs1`, -1.6%. In the case of `CCCN1CCCN(C(=O)Nc2ccc3c(c2)OCO3)CC1` it was -4.92%; in that of `Cc1cc(N(C)C)nc(N2CC(n3cccn3)C2)n1`, -3.24%; in that of `c1cc(-c2noc(C3CCC3)n2)cc(N2CCCCC2)n1`, -1.39%. As to `CSCC(C)(O)CNC(=O)c1cc(F)ccc1Br` (stereo not drawn), the cytotoxicity at 10 µM is -5.41%. In the case of `COC(=O)N1CCN(Cc2csc(-c3ncccn3)n2)CC1` it was -7.53%; in that of `CC(C)c1cnc(CN(C)C2CCN(CCc3ccccn3)C2)o1` (stereo not drawn), 2.37%. On to `CCC(CC)NC(=O)NCc1ccnc(-n2ccnc2C)c1`, for which the cytotoxicity at 10 µM was -1.21%.

For the molecule `c1coc(CNc2nnc(Cc3ccsc3)o2)c1`, the cytotoxicity at 10 µM was -2.28%. With `CC(NC(=O)COC1CCCC1)c1nc(-c2ccccc2)c[nH]1` (stereo not drawn), the cytotoxicity at 10 µM was determined as 4.24%.

As for `CN(C)c1nccc(CNS(=O)(=O)c2cc(Cl)cc(Cl)c2)n1`, the cytotoxicity at 10 µM is -138%. As for `CCc1cnc(CN2C(=O)CC3(CCSC3)C2=O)o1` (stereo not drawn), the figure is -9.36%; as for `CC(c1ccccn1)N(C)C(=O)NCCn1c(=O)oc2ccccc21` (stereo not drawn), -6.37%; as for `Cc1cccc(C(=O)Nc2c(C(N)=O)n[nH]c2C)c1C`, -1.49%. In the case of `O=C(Cc1ccccc1O)Nc1ccc(N2CCCC2)nc1` it was 9.31%. As for `Cc1cc(N2CCC(NC(=O)CCc3cnn(C)c3)CC2)nc(C)n1`, the figure is -2.01%; as for `CC(=O)N(C)Cc1ccc(OCc2cccs2)cc1`, 12.4%. With `CC1CCN(C(=O)CSCc2nc(C3CC3)no2)CC1`, the cytotoxicity at 10 µM was determined as 1.26%. For the molecule `Cn1ncnc1NCc1ccc(F)cc1`, the cytotoxicity at 10 µM was found to be 0.361%. Take `Cc1cc(F)c(S(=O)(=O)N(C)CCn2cccn2)cc1F`: the cytotoxicity at 10 µM came out at 0.532%. In the case of `Cc1noc(C)c1C[S+]([O-])Cc1cn2cccc(C)c2n1` (stereo not drawn) it was 2.14%. In the case of `NCC(c1ccccc1)N1CCc2sccc2C1` (stereo not drawn) it was 1.88%; in that of `CC(C)n1cc(CN2CCCN(C(=O)c3nccnc3N)CC2)cn1`, 7.13%. As for `CC(Oc1ccccc1C(F)(F)F)C(=O)NCCC(=O)N(C)C` (stereo not drawn), the figure is -4.25%. For the molecule `O=C(Cn1ccc(=O)cc1)NCc1ccc2sccc2c1`, the cytotoxicity at 10 µM is 0.592%. As for `Cc1cccc2c1nc(COCC(=O)O)n2-c1cnc(N)cn1`, the figure is 0.238%; as for `COCCCC1CCCCN1S(=O)(=O)c1cccc(C#N)c1` (stereo not drawn), -133%. Consider `CC(C)(CN1CCC2(CCCNC2)C1)N1CCOCC1` (stereo not drawn), for which the cytotoxicity at 10 µM is -141%.

As for `CSCc1ccc(N(C)CC2CCCN(C(C)C)C2)nc1` (stereo not drawn), the cytotoxicity at 10 µM is -128%. As for `CCCn1ncnc1C(C)NC(=O)C1CCN(CC(N)=O)CC1` (stereo not drawn), the figure is -140%. On to `CN(CCc1ccccc1)c1cnn(CC2COCCO2)c(=O)c1` (stereo not drawn), for which the cytotoxicity at 10 µM was -10.3%.

Consider `CCCC1(CO)CCCN(C(=O)CNC(N)=O)C1` (stereo not drawn), for which the cytotoxicity at 10 µM was 0.83%.

As for `O=C1NCCN(Cc2ccccc2)C1CC(=O)N1CCc2n[nH]cc2C1` (stereo not drawn), the cytotoxicity at 10 µM was -6.73%.

Turning to `CCCn1ncc(-c2nc3c(cnn3CC)[nH]2)c1C`, the cytotoxicity at 10 µM was 4.05%. In the case of `CN(C)c1ccc(CN2CCC(C(O)Cc3ccccc3)CC2)cn1` (stereo not drawn) it was -1.29%. As for `N#Cc1c(C2CC2)cc(-c2ccc(F)c(F)c2)nc1N`, the figure is -5.73%; as for `COc1cccc(-c2n[nH]cc2C(=O)NC(C)c2nc(C(C)C)no2)c1` (stereo not drawn), -2.75%; as for `CCc1c(C)nn(CCNC(=O)C2CCCN(C(=O)N(C)C)C2)c1C` (stereo not drawn), -4.42%. In the case of `c1ccc(-c2nnc(CN3CCCC3Cn3cncn3)o2)cc1` (stereo not drawn) it was -7.42%; in that of `Cc1cccc(OCCNC(=O)CN2CCN(C)CC2C)c1` (stereo not drawn), -2.66%; in that of `CN(Cc1ccc(N(C)C)cc1)C(=O)c1cc2c([nH]c1=O)CCCC2=O`, -3.34%. Take `COc1ccc(CCN(C)C2CCCN(Cc3noc(C)n3)C2)cc1` (stereo not drawn): the cytotoxicity at 10 µM was -4.59%. As for `CCNc1cc2c(nn1)CCN(C(=O)Cc1ccc(C)nc1)C2`, the figure is -3.63%. As for `O=C(Nc1ccncc1)N(CCO)Cc1ccsc1`, the figure is -3.98%; as for `Cc1cc(C(=O)N2CCCC(n3cncn3)C2)c(C)n1CC1CC1` (stereo not drawn), 2.37%.

For the molecule `CCn1cnnc1C1CCN(C(=O)COc2ccccc2OC)CC1`, the cytotoxicity at 10 µM is -4.41%. In the case of `CCN(CC)CC1CN(Cc2nccs2)Cc2nccn2C1` (stereo not drawn) it was 1.13%; in that of `O=C(CC1CCCC1)N1CCC2(CCN2Cc2ccc(F)cc2)C1` (stereo not drawn), -5.66%. In the case of `Cc1nnsc1CN1C[C@H]2CC[C@@H](C1)N(Cc1c(C)noc1C)C2=O` it was -4.56%.

Turning to `CCN1C(=O)CCC12CCC(NC(=O)c1cnccn1)CC2` (stereo not drawn), the cytotoxicity at 10 µM is -2.42%.
